Laboratory results reported in ChEMBL document CHEMBL4513216, “Probing the Open Global Health Chemical Diversity Library for Multistage-Active Starting Points for Next-Generation Antimalarials” (ACS Infect Dis, 2020).

Assay: Toxicity liver stage against HepG2, at 10uM
Assay type: cell-based
Design: test concentration 10 uM, cell line HepG2-A16-CD81EGFP
Settings: human, HepG2-A16-CD81EGFP cells; read-out: INHIBITION
Summary of the method: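 Uninfected HepG2-A16-CD81EGFP cells, 3 × 10^3 per well, 1536-well, plated on prespotted compound at 10 μM final, parasite-free screening media added to match infected plates; puromycin 10 μM positive, DMSO 0.5% negative; run in parallel with 48 h PbLuc assay at 37 °C, 5% CO2; viability by CellTiter-Glo luminescence, normalized to controls.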

Row | Structure (SMILES) | cytotoxicity at 10 µM [%]
1 | Cc1c(C)n2c(SCC(=O)N3CCC(C)CC3)nnc2[nH]c1=O | 0.351
2 | COCC(=O)N[C@H]1C[C@H]2C(=O)NC[C@@H](CCC(=O)NC3CC3)N2C1 | 10.7
3 | CCOCc1nc(N2CCOCC2)sc1C(=O)NCc1ccco1 | 1.64
4 | N#CCCN(CC1CCCO1)C(=O)c1ccc(C#N)cc1 (stereo not drawn) | -2.45
5 | CC(C)(C)c1csc(CCNC(=O)[C@H](c2ccccc2)n2cnnn2)n1 | 2.07
6 | CC(C)NC(=O)CSc1nc2c(cnn2CCO)c(=O)[nH]1 | -8.72
7 | Cc1nnc(CNC(=O)C2CSCCC(=O)N2)o1 (stereo not drawn) | -10.1
8 | Cc1nc(C)c2c(n1)CCN(Cc1ccsc1)CC2 | -126
9 | O=C1CCCN1Cc1ncn2c1CN(S(=O)(=O)c1cccs1)CCC2 | 4.76
10 | Cn1cc(C(=O)NCc2cn3c(n2)CN(Cc2ccncc2)CC3)cn1 | 5.71
11 | CO[C@H]1CC[C@H]2[C@H]1OCCN2C(=O)C1=CCCC1 | -131
12 | O=C(O)c1nnn(Cc2ccc(F)cc2)c1-c1cccnc1 | -6.21
13 | COc1ccccc1Nc1nc2c(C)nn(C)c2c(=O)n1C | 2.56
14 | Cc1ccc(C2NC(=O)c3cc(C(C)C)sc3N2)cc1 (stereo not drawn) | 7.96
15 | Cn1c(=O)oc2ccc(S(=O)(=O)N3CCC(c4ccccc4)C3)cc21 (stereo not drawn) | 5.43
16 | N#Cc1c[nH]nc1NCc1ccc2c(c1)OCO2 | -8.75
17 | O=C1NC2(CCCN(C(=O)CCn3cncn3)C2)Oc2ccccc21 (stereo not drawn) | 3.08
18 | Cc1nc(C2CCCCN2S(C)(=O)=O)no1 (stereo not drawn) | 9.23
19 | CC(C)OCCCNS(=O)(=O)c1ccc2c(c1)NC(=O)C(C)O2 (stereo not drawn) | 0.893
20 | CCCn1ncc(CN(Cc2cccnc2)Cc2cccs2)c1C | 1.64
21 | Cc1ccc(N(C)[C@@H]2CC[C@@H]3CN(C(=O)C4CCOCC4)C[C@@H]32)nn1 | -4.43
22 | CCS(=O)(=O)NCCNc1c(C#N)cnc2c(F)cc(F)cc12 | 16.2
23 | CCC(CC)(CNC(=O)c1cccn1Cc1cccnc1)N(C)C | -53.6

Row | Structure (SMILES) | cytotoxicity at 10 µM [%]
24 | CCOc1cccc(NCc2cnc(N3CCN(C)CC3)nc2)n1 | 1.75
25 | CCN(CC)S(=O)(=O)NC(=O)c1cc(C)n(-c2ccccc2)n1 | -9.68
26 | FC(F)(F)CCN(Cc1ccon1)C1CCC1 | 1.19
27 | Cc1ccc(NC(=O)C2CCCN2C(=O)C2CC2)nc1 (stereo not drawn) | -2.15
28 | Cc1cc(C2CCCN2Cc2cc(-c3ccco3)on2)on1 (stereo not drawn) | 1.6
29 | Cc1nnc(N2CCc3cncnc3C2)c(C#N)c1C | -154
30 | Cc1cc(C)n(C2CN(CCC(N)=O)C2)n1 | -5.04
31 | Cc1c(C(=O)N2CCCN(S(C)(=O)=O)CC2)cnn1C | 17.2
32 | CC(C)(C)C(NC(=O)CCCS(C)(=O)=O)c1ccc(F)cc1F (stereo not drawn) | 8.87
33 | CCc1ncnc(N2CCOCC2C(N)=O)c1F (stereo not drawn) | -4.73
34 | CCOCCCOC(=O)c1ccc2c(c1)[nH]c(=O)n2C | 3.54
35 | N#Cc1cccc(CN(CC(=O)N2CCCC2)CC2CCCO2)c1 (stereo not drawn) | -5.52
36 | CCOC(=O)C1CCN(C(=O)CN2CCCC2Cc2ccccc2)CC1 (stereo not drawn) | 12.7
37 | COc1ccc(CNC(=O)CCc2c(C)noc2C)cc1F | -6.87
38 | CCOCCN1CCN(CCc2nc3ccccc3c(=O)[nH]2)CC1 | 4.12
39 | COc1cc(CN(C)C(=O)NCc2nccs2)ccc1SC | -7.66
40 | NCC1(c2cccc(C(F)(F)F)c2)CCC1 | -4.27
41 | CCCOc1ccc(Cl)cc1NC(=O)NCCC(=O)N(C)C | -0.734
42 | NC(=O)c1cnc(NC2CCN(c3ccccn3)CC2)c(Cl)c1 | 13.8
43 | CCN(C(C)=O)C(c1cccnc1)c1cc(C)cc(C)c1 (stereo not drawn) | 6.72
44 | O=C(NC1CCCN(c2ccc(OC(F)F)cc2)C1)c1cnc[nH]1 (stereo not drawn) | -2.15
45 | NS(=O)(=O)N1CCC(CSc2ccccc2)C1 (stereo not drawn) | -9.8
46 | CCS(=O)(=O)c1nccn1-c1cccc(F)c1 | 3.12

Row | Structure (SMILES) | cytotoxicity at 10 µM [%]
47 | CCOC(C)c1nc(Cn2cccn2)cs1 (stereo not drawn) | 1.04
48 | CCN(C(=O)Nc1nncs1)C(C)c1cccc(OC)c1 (stereo not drawn) | 4.84
49 | Cc1cc(C2CCCN2c2ncc(C(N)=O)cc2Cl)no1 (stereo not drawn) | -4.57
50 | CCN(CCCNc1ncnc2cc(F)c(F)cc12)S(C)(=O)=O | 37.7
51 | Cn1c(CN2CCOC(Cn3cncn3)C2)nc2ccccc21 (stereo not drawn) | -4.76
52 | O=C(c1ccc(Br)cc1F)N1CCc2ccncc21 | -1.16
53 | Cc1cc(C(=O)NCCN2CCCC(C)C2)nn1C(C)(C)C (stereo not drawn) | 9.34
54 | CCNc1cc2c(nn1)CCN(C(=O)c1ccc(-n3cccn3)nc1)C2 | 5.05
55 | CCOCCS(=O)(=O)N(CC)Cc1ccc(Cl)s1 | -6.15
56 | Cc1cccc(N2CCC(NC(=O)CCCc3cccs3)CC2)n1 | -12.5
57 | Cc1cccc(CN2CC[C@@H]3O[C@@H](C(=O)N4CCN(C)CC4)C[C@@H]32)n1 | 1.04
58 | COCC1COCCC12CCN(S(=O)(=O)c1ccc(C)cc1)CC2 (stereo not drawn) | 4.79
59 | O=C(c1cccnc1)N1CCc2c(COCC3CC3)cncc2C1 | -77.2
60 | COc1ccc(CN2CC[C@@]3(O)CCCC[C@H]3C2)cc1C(=O)O | -3.12
61 | COc1ccccc1-n1nc(CC(C)C)nc1CSc1nnc(N)s1 | 1.62
62 | O=C1NCCN1CCNc1cc(-c2ccncc2)nc2ccnn12 | -4.76
63 | CN(CC1Cc2ccccc2CN1C)C(=O)CSc1ccccn1 (stereo not drawn) | -1.32
64 | CCCn1cc(C(=O)NCCC(=O)NC2CCCCC2)c(C)n1 | -3.31
65 | Cc1n[nH]c(C)c1CCNC(=O)C1CCCN(Cc2ccco2)C1 (stereo not drawn) | -6.23
66 | CCCn1ncc(C(=O)N2CCN([C@H]3CCCC[C@@H]3O)CC2)c1C | -137
67 | CCN(C)S(=O)(=O)N1CCCC(c2cccc(C(=O)O)c2)C1 (stereo not drawn) | 0.91
68 | Cc1ccccc1NC(=O)N1CCN(C(=O)C2CC2)[C@@H]2CS(=O)(=O)C[C@@H]21 | 2.78
69 | c1ccc(Cc2n[nH]c(C3CCOC3)n2)cc1 (stereo not drawn) | 1.06

Row | Structure (SMILES) | cytotoxicity at 10 µM [%]
70 | COC(=O)c1cc2n(n1)CCN(C(=O)c1csc(CN(C)C)n1)C2 | -8.44
71 | COc1cc(C)c(C2CC(=O)Nc3cc(NS(C)(=O)=O)ccc32)cc1C (stereo not drawn) | -15
72 | Cc1nc[nH]c1CN(C)Cc1cnn(-c2ccc(F)cc2)c1 | 0.345
73 | CNc1ncc(C(=O)N2CCC(c3ccccc3C(=O)O)C2)cn1 (stereo not drawn) | -7.67
74 | Cc1nc[nH]c1-c1nccn1CCN1CCCC1=O | -6.88
75 | c1cncc(Cc2nnc3n2CCN(CC2CCOC2)CC3)c1 (stereo not drawn) | -2.11
76 | CN1CC2(CCN(C(=O)c3[nH]cnc3-c3ccccc3)C2)OC1=O (stereo not drawn) | 4.43
77 | CCCOCC(=O)N1CCc2nc(NC)nc(C(=O)N3CCCC3)c2C1 | -109
78 | Nc1nc2c(c(N3CCOCC3)n1)CCN(C(=O)c1ccc[nH]1)CC2 | -2.02
79 | Cc1cc(C)c(C(=O)N2CCOC(CCN(C)C)C2)o1 (stereo not drawn) | -1.92
80 | CC(Oc1ccc2c(c1)OCO2)C(=O)N1CCC(N2CCCC2)CC1 (stereo not drawn) | -4.63
81 | CN(Cc1cccnc1)CC1CCOc2ccccc2C1 (stereo not drawn) | -4.92
82 | O=C1[C@@H]2CN(c3ncc(Cl)cc3F)C[C@]2(C(=O)O)CN1CC1CC1 | -0.33
83 | COc1cccc([C@@H]2CCN(Cc3c[nH]c(C)n3)C[C@H]2O)c1 | -2.89
84 | Cc1nsc(NC(=O)N2CCC(C(C)(C)O)CC2)n1 | 17.5
85 | O=C(O)C(c1ccc2c(c1)OCCO2)N1CCCCCC1 (stereo not drawn) | -3.26
86 | O=C(CCc1ccc(O)cc1)N1CCC(Cc2ccc(CO)cc2)C1 (stereo not drawn) | 14.8
87 | Cc1nc(C)n(C2CCCN(C(=O)CCOC(C)C)C2)n1 (stereo not drawn) | -1.92
88 | CCn1cnnc1C1CCN(C(=O)c2ccoc2C)CC1 | -8.04
89 | CN(Cc1nc2c(cnn2C)c(=O)[nH]1)Cc1ccco1 | -8.11
90 | CC(C(=O)NCCN1CCCCC1)n1cncn1 (stereo not drawn) | -3.37
91 | Cc1noc(Cl)c1CCC(=O)N1CCC(Nc2cccnn2)CC1 | -2.57
92 | CCCc1nc(C(C)(C)NC(=O)C2CC(=O)N(CC(C)C)C2)no1 (stereo not drawn) | -5.31

Row | Structure (SMILES) | cytotoxicity at 10 µM [%]
93 | Cc1ccc(-c2cc(CNC(=O)N3CCSCC3)on2)cc1 | 2.7
94 | COc1cccc2cc(CNCc3ccnc(N(C)C)c3)oc12 | -6.87
95 | CC(c1nc(C(C)(C)C)no1)N1CCN(Cc2ccc(C#N)cc2)CC1 (stereo not drawn) | -5.38
96 | CC(Cn1ccnc1)NC(=O)NCCc1ccc(Cl)s1 (stereo not drawn) | -12.4
97 | COc1cccc(-n2c(C)cc(C(=O)NCCCC(N)=O)c2C)c1 | -11.9
98 | Cc1ccccc1OCCC(=O)N1CCC(c2nncn2C)CC1 | -13.3
99 | CCc1nc(CN2CCCN(C(=O)C(CC)OC)CC2)cs1 (stereo not drawn) | -15.8
100 | COc1ccc(C(=O)NC(CC(=O)O)c2cccs2)c(OC)c1 (stereo not drawn) | -0.463
101 | CSC(C)C(=O)N1CCCN(Cc2nccn2C)CC1 (stereo not drawn) | -11.6
102 | CN1CCCN(C(=O)NCCNc2cnccn2)CC1 | -3.4
103 | CCOc1ccc(S(=O)(=O)NC(=O)CC2CCCO2)cc1 (stereo not drawn) | -16.3
104 | O=C(NCc1ccc2c(c1)OCO2)Nc1cccnc1N1CCCC1 | -13.4
105 | Cc1noc(C)c1CCC(=O)N1CCCN(Cc2cscn2)CC1 | -4.51
106 | c1ccc(-c2ncc(CNC3CCc4ncnn4C3)cn2)cc1 (stereo not drawn) | -0.722
107 | CCN(CC)CCn1c(=O)oc2ccccc21 | 2.96
108 | CC1c2ncc(CNC(=O)C3CC3)n2CCN1Cc1cccnc1 (stereo not drawn) | -3.76
109 | CN(C)Cc1nn(C)c2c1CCN(C(=O)CC1CC1)C2 | -3.86
110 | Cn1cccc1C(=O)N[C@@H]1CN(Cc2cccs2)[C@@H]2COC[C@@H]21 | 8.88
111 | O=C(Nc1cc(C(F)(F)F)c[nH]c1=O)C1CCCCN1 (stereo not drawn) | -0.924
112 | Cn1nc(Cn2cccc2)c2c1CN(Cc1ccsc1)C2 | -133
113 | COCCN1C[C@@H]2CC[C@H]1CN(C(=O)CCc1n[nH]c(C)c1C)C2 | -8.92
